Activity calls are given as the source filed them.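 The calls were made as follows: active = IC50 at or below 1 µM; inactive = the rest.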
Target: Protein-arginine deiminase type-4 (Homo sapiens) (UniProt Q9UM07)
Assay: recombinant human PAD4 inhibitors – biochemical, BAEE substrate, citrulline absorbance, 0-500 µM range, late-stage follow-up (AID 588421)
Settings: recombinant PAD4, BAEE citrulline colorimetric absorbance
In short: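 assay system = recombinant human PAD4 enzyme (protein-arginine deiminase 4) | input = PAD4 enzyme at 0.2 µM | timing = 15 min preincubation (37 °C), 15 min reaction | read-out basis = IC50 from fitted fractional PAD4 activity, citrulline standard curve | signal = colorimetric absorbance of citrulline product at 540 nm | also added = BAEE substrate at 10 mM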

Chain of Protein-arginine deiminase type-4 (Homo sapiens) (Q9UM07 whole entry, looked up): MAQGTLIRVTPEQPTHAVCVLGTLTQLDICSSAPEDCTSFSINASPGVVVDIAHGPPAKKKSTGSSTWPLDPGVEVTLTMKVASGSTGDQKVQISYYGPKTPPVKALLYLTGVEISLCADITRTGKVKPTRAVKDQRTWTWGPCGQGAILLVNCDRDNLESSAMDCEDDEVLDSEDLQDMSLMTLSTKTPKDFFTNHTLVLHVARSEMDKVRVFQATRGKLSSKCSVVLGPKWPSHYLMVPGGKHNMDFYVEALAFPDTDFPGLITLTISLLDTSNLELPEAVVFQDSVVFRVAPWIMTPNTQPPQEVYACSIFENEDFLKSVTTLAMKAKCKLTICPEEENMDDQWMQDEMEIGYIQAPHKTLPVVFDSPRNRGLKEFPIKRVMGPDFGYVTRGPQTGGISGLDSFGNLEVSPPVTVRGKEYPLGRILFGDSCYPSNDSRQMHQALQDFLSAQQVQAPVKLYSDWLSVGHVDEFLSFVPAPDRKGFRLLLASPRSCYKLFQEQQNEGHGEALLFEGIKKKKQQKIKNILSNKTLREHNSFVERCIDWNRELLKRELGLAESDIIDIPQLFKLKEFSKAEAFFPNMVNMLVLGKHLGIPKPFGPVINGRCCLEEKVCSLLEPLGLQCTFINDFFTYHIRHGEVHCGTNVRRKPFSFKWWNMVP

## COC(=O)c1nc(C(=O)OC)c(NC(C)=O)c(-c2ccccc2Br)c1C
  IC50: inactive

Reference: PubChem BioAssay AID588421 (The Scripps Research Institute Molecular Screening Center, 2011)
